Source: ChEMBL document CHEMBL4011654, “Mitochondria-Targeted Lupane Triterpenoid Derivatives and Their Selective Apoptosis-Inducing Anticancer Mechanisms” (J Med Chem, 2017)
pIC50: −log10 of the molar value. Calls of active or inactive are those of the source. No cut-off for these calls is given here.

Key:
[1] = tested on: K562; test: Antitumor activity against CM-Dil-labeled human K562 cells xenografted in wild-type zebrafish embryos assessed as reduction in cell migration at 10 ug/ml measured after 48 hrs by confocal microscopic analysis; assay type: functional, cell-based
How it was run: (§1)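 K562 cells labelled with CM-Dil, suspended in FBS-free medium at (1 × 107)/mL and microinjected into wild-type zebrafish embryos kept at 28 °C in embryonic medium. After 4 h, embryos with the same injection spot were pooled at 15−20 per well and exposed to compound; Taxol served as positive control. At 48 h, confocal imaging gave fluorescent area (migration) and fluorescence intensity (cell number); n = 15.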

[2] = tested on: K562; test: Antitumor activity against CM-Dil-labeled human K562 cells xenografted in wild-type zebrafish embryos assessed as tumor growth inhibition at 10 ug/ml measured after 48 hrs by confocal microscopic analysis; assay type: functional, cell-based; how it was run: as §1
[3] = tested on: ECa-109 cell line; test: Cytotoxicity against human ECA109 cells assessed as cell growth inhibition after 48 hrs by MTT assay; assay type: functional, cell-based; details: ECa-109, 48 h
How it was run: (§2)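 Adherent cells seeded at 5000/well, left 16−24 h, then exposed 48 h at 37 °C, 5% CO2 in RPMI with 10% FBS. Medium refreshed, MTT added for 4 h at 37 °C, medium removed, formazan dissolved in DMSO, OD570 read. IC50 taken as concentration inhibiting growth by 50%; triplicate.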

[4] = tested on: L02; test: Cytotoxicity against human HL-7702 cells assessed as cell growth inhibition after 48 hrs by MTT assay; assay type: cell-based; details: L02, 48 h; how it was run: as §2
[5] = tested on: HepG2; test: Cytotoxicity against human HepG2 cells assessed as cell growth inhibition after 48 hrs by MTT assay; assay type: functional, cell-based; details: HepG2, 48 h; how it was run: as §2
[6] = tested on: K562; test: Cytotoxicity against human K562 cells assessed as cell growth inhibition after 48 hrs by MTT assay; assay type: functional, cell-based; details: K562, 48 h
How it was run: (§3)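 Suspension cells seeded at 5000/well (HL-60 in IMDM, K562 in RPMI, both with 10% FBS) and treated. MTT then added for 4 h at 37 °C; plates centrifuged at 3000 rpm for 30 min, medium removed, DMSO added, OD570 read. IC50 taken as concentration giving 50% growth inhibition; triplicate.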

[7] = tested on: HL-60; test: Cytotoxicity against human HL60 cells assessed as cell growth inhibition after 48 hrs by MTT assay; assay type: functional, cell-based; details: HL-60, 48 h; how it was run: as §3
[8] = tested on: A549; test: Cytotoxicity against human A549 cells assessed as cell growth inhibition after 48 hrs by MTT assay; assay type: functional, cell-based; details: A549, 48 h; how it was run: as §2

| SMILES | Activity [1] | TGI [2] | pIC50 [3] | pIC50 [4] | pIC50 [5] | pIC50 [6] | pIC50 [7] | pIC50 [8] |
| --- | --- | --- | --- | --- | --- | --- | --- | --- |
| CC(=O)O[C@H]1C(=O)[C@@]2(C)[C@H]([C@H](OC(=O)c3ccccc3)[C@]3(O)C[C@H](OC(=O)[C@H](O)[C@@H](NC(=O)c4ccccc4)c4ccccc4)C(C)=C1C3(C)C)[C@]1(OC(C)=O)CO[C@@H]1C[C@@H]2O | Active | Active |  |  |  |  |  |  |
| C=C(C)[C@@H]1CC[C@]2(C(=O)OC)CC[C@]3(C)[C@H](CC[C@@H]4[C@@]5(C)CC[C@H](OC(=O)CCCC[P+](c6ccccc6)(c6ccccc6)c6ccccc6)C(C)(C)[C@@H]5CC[C@]43C)[C@@H]12 |  |  | 5.32 | 5.20 | 5.36 | 5.45 | 5.51 | 5.30 |
| O=C(O)CCCC[P+](c1ccccc1)(c1ccccc1)c1ccccc1 |  |  | 3.95 | < 3.70 | 3.80 | < 3.70 | 3.93 | 3.76 |
| C=C(C)[C@@H]1CC[C@]2(C(=O)O)CC[C@]3(C)[C@H](CC[C@@H]4[C@@]5(C)CC[C@H](O)C(C)(C)[C@@H]5CC[C@]43C)[C@@H]12 [BETULINIC ACID] |  |  | 4.55 | 4.46 | 4.60 | 4.66 | 4.73 | 4.77 |
| C=C(C)[C@@H]1CC[C@]2(CO)CC[C@]3(C)[C@H](CC[C@@H]4[C@@]5(C)CC[C@H](O)C(C)(C)[C@@H]5CC[C@]43C)[C@@H]12 [BETULIN] |  |  | 4.57 | 4.57 | 4.97 | 4.89 | 4.51 | 4.74 |
